{
  "source": "paper PMC8319958",
  "about": "(ACS chemical biology, 2020)",
  "key": {"[1]": {"tested_on": "A549 cells", "assay": "Live-cell probe cleavage in A549 cells, with or without proteasome inhibitors", "assay_type": "cell-based", "conditions": "10 μM probe, monitored over 60 min"}, "[2]": {"tested_on": "MM.1R", "assay": "Cell viability", "assay_type": "cell-based", "conditions": "48 h, read-out: IC50 (cell viability)"}, "[3]": {"biological_target": "20S CP (Homo sapiens, UniProt P28074)", "assay": "LC/MS assay of library peptide cleavage by 20S CP", "assay_type": "biochemical", "conditions": "12 μM peptide, 9 nM 20S CP, 50 mM Tris pH 7.4, 37 °C, 1 h, triplicate", "how_it_was_run": "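Peptide stocks were 600 μM in DMSO, diluted to 12 μM final in 50 mM Tris pH 7.4. One triplicate got purified 20S CP (9 nM final) and the other buffer alone; both ran 1 h at 37 °C. An equal volume of acetonitrile denatured the enzyme. LC/MS EIC peak areas of intact peptide were scaled to the buffer-control mean (set to 1) to give fraction remaining. The four-mer product mass confirmed the cleavage site.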"}, "[4]": {"biological_target": "T1, proteasome (Homo sapiens, UniProt P28074)", "T1 sequence (P28074 60-263)": "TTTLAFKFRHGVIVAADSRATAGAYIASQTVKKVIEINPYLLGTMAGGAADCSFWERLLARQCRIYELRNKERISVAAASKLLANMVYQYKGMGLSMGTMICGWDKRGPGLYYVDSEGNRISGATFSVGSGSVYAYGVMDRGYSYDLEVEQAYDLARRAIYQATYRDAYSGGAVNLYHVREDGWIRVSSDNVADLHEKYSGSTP", "assay": "Proteasome stimulation in cells detected with TAS probes", "assay_type": "cell-based", "conditions": "cells dosed 1 h with stimulator, washed, TAS3 added, monitored over 60 min", "how_it_was_run": "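Cells (A549, 5000/well, adhered) were pretreated 1 h with test compound in culture medium and washed three times with PBS. They were then given 10 μM probe in modified KRBH buffer, and fluorescence was read on a plate reader for […]. After 25 min equilibration each well was zeroed, linear regression was fitted, and activity was expressed as % of the DMSO control.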"}},
  "note": "Numbered stars: 1 amine (or outer) side, 2 acyl side, 3 side chain; on linkers, the order of the positions; unused ones are H or OH. Peptide text beside a SMILES is read from it. * marks the point of attachment. AMC = Cc1cc(=O)oc2cc(N*)ccc12; Suc = O=C(CCC(=O)[*:2])[*:1]; Cbz = O=C(OCc1ccccc1)*",
  "data": [
    {"compound": "Cc1cc(=O)oc2cc(NC(=O)[C@H](Cc3ccc(O)cc3)NC(=O)[C@@H](NC(=O)[C@H](CC(C)C)NC(=O)[C@H](CC(C)C)NC(=O)CCC(=O)O)C(C)C)ccc12", "note": "[Suc-LLVY-AMC] (Suc-LLVY-{AMC})", "values": [
      {"measurement": "fluorescence signal (RFU) in cells compared to TAS1", "setting": "[1]", "value": "significantly lower"}
    ]},
    {"compound": "CC(C)C[C@@H](C=O)NC(=O)[C@H](CC(C)C)NC(=O)[C@H](CC(C)C)NC(=O)OCc1ccccc1", "note": "[MG-132] (Cbz-Leu-Leu-Leu-aldehyde)", "values": [
      {"measurement": "IC50", "setting": "[2]", "value": 264, "unit": "nM"}
    ]},
    {"compound": "D-Phe", "values": [
      {"measurement": "cleavage by 20S CP (in words)", "setting": "[3]", "value": "did not accept"}
    ]},
    {"compound": "CC(C)c1ccc2c(c1)c(SC(C)(C)C)c(CC(C)(C)C(=O)O)n2Cc1ccc(Cl)cc1", "note": "[MK-886]", "values": [
      {"measurement": "proteasome stimulation (% activity vs DMSO control)", "setting": "[4]", "value": "strong stimulators"}
    ]}
  ]
}
